Hsp90 block: tumor Hsp90 inhibitors, primary screen, cell lysate, fluorescence polarization, NCI-N417 lysate; Heat shock protein HSP 90-alpha (Homo sapiens), P07900; Cy3B-geldanamycin FP displacement; inhibition, % at 30 µM; actives 0.35% (n = 64,000); AID 429, 2006;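 active means inhibition above 50%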
BAP1 block: inhibitors of BAP1 deubiquitinase, primary screen, biochemical, Ub-AMC fluorescence, kinetic; Ubiquitin carboxyl-terminal hydrolase BAP1 (Homo sapiens), Q92560; recombinant BAP1, Ub-AMC hydrolysis fluorescence kinetic; stronger effect = lower value; calls only at 20 µM; actives 0.48% (n = 72,000);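 active means activity remaining at or below 50% of control, provided the compound also passes the data quality filters; inactive means the rest, including low values that fail the filters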
Target sequence (Q92560 whole entry, looked up): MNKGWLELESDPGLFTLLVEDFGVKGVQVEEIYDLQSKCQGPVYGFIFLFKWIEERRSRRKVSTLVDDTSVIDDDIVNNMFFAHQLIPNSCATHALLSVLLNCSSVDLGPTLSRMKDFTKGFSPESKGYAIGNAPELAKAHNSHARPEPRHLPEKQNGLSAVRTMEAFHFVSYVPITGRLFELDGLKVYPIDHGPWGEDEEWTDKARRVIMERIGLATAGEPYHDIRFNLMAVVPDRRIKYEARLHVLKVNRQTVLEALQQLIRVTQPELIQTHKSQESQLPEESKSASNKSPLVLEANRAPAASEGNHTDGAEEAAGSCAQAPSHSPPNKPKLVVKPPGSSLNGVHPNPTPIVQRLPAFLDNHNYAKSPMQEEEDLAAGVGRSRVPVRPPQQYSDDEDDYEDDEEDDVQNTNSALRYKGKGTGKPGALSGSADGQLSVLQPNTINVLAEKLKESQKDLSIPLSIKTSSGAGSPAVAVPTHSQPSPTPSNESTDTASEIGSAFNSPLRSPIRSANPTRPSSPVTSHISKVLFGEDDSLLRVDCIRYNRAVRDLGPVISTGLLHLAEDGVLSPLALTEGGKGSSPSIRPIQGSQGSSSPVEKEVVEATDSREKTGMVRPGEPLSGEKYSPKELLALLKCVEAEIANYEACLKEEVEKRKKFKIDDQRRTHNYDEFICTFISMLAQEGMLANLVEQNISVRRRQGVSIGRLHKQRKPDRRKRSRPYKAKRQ
M1 antagonist: antagonists of rat M1 muscarinic receptor | Muscarinic acetylcholine receptor M1 (Rattus norvegicus), P08482 | CHO-M1 cells, Fluo-4 calcium, ACh EC80 antagonist mode; stronger effect = lower value | B-score at 10 µM | actives 3.4% (n = 64,000) | AID 628, 2007;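 active means calcium fluorescence response, raw or row-and-column corrected B-score, differing from the plate sample mean either way at a set confidence level, mostly lower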
M1 ag: M1 muscarinic receptor agonists, primary screen, CHO-M1 cells, Fluo-4 calcium, agonist mode | Muscarinic acetylcholine receptor M1 | Fluo-4 calcium fluorescence; stronger effect = higher value | B-score at 10 µM | actives 3% (n = 64,000);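 active means fluorescence rise, raw or as B-score row- and column-corrected plate score, outside the 99.7% band of its plate's samples, either direction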
tolC growth inh: growth inhibitors of E. coli tolC mutant, primary screen, strain BW25113 ΔtolC::kan, 384-well; actives 2.2% (n = 65,000); growth inhibition, % at 10 µM (by protocol); AID 573, 2007; OD615;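 active means growth inhibition at or above a cutoff equal to the mean over every tested compound plus 3 SD, cut at about 60% in these data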;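 further: growth measured after 20 h incubation at 37 °C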
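Test system: tolC-deleted E. coli BW25113 | Medium: LB with kanamycin 50 µg/mL | Compound dosing: Single concentration, 10 µM final per compound | Schedule: 37 °C, 20 h exposure | Measured by: OD at 615 nm | Evaluation: Percent growth inhibition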
Ecoli WT expand: growth inhibitors of wild-type E. coli, primary screen, strain BW25113, expanded library, OD600. OD600 absorbance. growth inhibition, % at 100 µM. actives 0.15% (n = 98,000). AID 710, 2007;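 active means growth inhibition above about 50% at one test dose, limit read from the data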;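 further: growth measured after 20 h incubation at 37 °C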
M1 ag confirm: rat M1 muscarinic receptor agonists, confirmation, CHO-M1 cells, Fluo-4 calcium, duplicate retest | fluorescence change (max-min) at 10 µM | actives 19% (n = 1,700) | Fluo-4 calcium fluorescence, agonist mode; actives lie on both sides | shares compounds with M1 ag | AID 1488, 2009;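 active means fluorescence change differs from the solvent-only DMSO control mean at a set confidence level in both duplicate runs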;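 further: an EC20 dose of acetylcholine follows compound addition during the same imaging run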
M4 ag counter: agonist activity at rat M4 receptor, confirmation, counter-screen for M1 allosteric modulator project, cell-based, agonist mode. shares compounds with M1 ag. CHO M4/Gqi5 cells, Fluo-4 calcium fluorescence; actives lie on both sides. fluorescence change (max-min) at 10 µM. actives 9% (n = 1,700). AID 1741, 2009;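 active means fluorescence change differing from the plate's solvent-only control wells at 99.7% confidence in both duplicates, whether higher or lower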
M1 antag conf: rat M1 muscarinic receptor antagonists, confirmation, CHO cells, Fluo-4 calcium, duplicate. shares compounds with M1 antagonist. ACh EC80 antagonism; stronger effect = lower value. calcium response (max-min fluorescence) at 10 µM. actives 43% (n = 1,700). AID 677, 2007;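 active means calcium response below the same-plate mean of wells given acetylcholine alone at its 80%-effect dose, minus 3 SD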
mGluR4 antag: human mGluR4 response to M1 antagonist hits, M1 allosteric modulator project, cell-based, antagonist mode, secondary assay 1 | shares compounds with M1 antagonist | CHO-mGluR4 calcium flux, Fluo-4 fluorescence, glutamate EC80; stronger effect = lower value | fluorescence response (max-min) at 10 µM | actives 0.9% (n = 1,700);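 active means fluorescence response below the plate's average for near-maximal glutamate wells, less 3 SD of those wells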;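 further: raw unnormalized fluorescence span taken in the window right after glutamate addition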
Of the large screens only hits and unclear results are named; the others gave an inactive call (follow-up assays come after a bar, where shown). A selection: hits, their analogues and other compounds. The true share with any hit is near 5.1%.

O=[N+]([O-])c1ccc(NCCc2ccccc2)c2ncccc12	none (no result: Hsp90 block, M1 antagonist, M1 ag, tolC growth inh, Ecoli WT expand)
CCOC(=O)/C(CCCN(CC)CC)=N\O	M1 antagonist -2.9 | M1 antag conf 251 | mGluR4 antag inactive
CN1CCC(OC(=O)C2c3ccccc3Oc3ccccc32)CC1	M1 antagonist -14 | M1 antag conf 25 | mGluR4 antag inactive
Oc1c(Br)cc(Br)cc1CN1CCN(Cc2ccccc2)CC1	none (no result: Hsp90 block, BAP1 block, M1 antagonist, M1 ag, tolC growth inh)
CC(C)c1ccccc1OCC(=O)Nc1ccc(Cl)cc1C(=O)c1ccccc1	none (no result: Hsp90 block, M1 antagonist, M1 ag, tolC growth inh, Ecoli WT expand)
c1ccc(C(OCCN2CCNCC2)c2ccccc2)cc1	M1 antagonist -14 (no result: tolC growth inh) | M1 antag conf 148 | mGluR4 antag inactive
COc1ccc2[nH]cc(CCN3CCCC3)c2c1	none (no result: BAP1 block, M1 antagonist, M1 ag, tolC growth inh, Ecoli WT expand)
Cc1cc(OCc2ccccc2F)c2c3c(c(=O)oc2c1)CCCC3	none (no result: Hsp90 block, M1 antagonist, M1 ag, tolC growth inh, Ecoli WT expand)
OC(COCc1ccc(Cl)cc1)CN1CC=C(c2ccccc2)CC1 (stereo not given)	M1 antagonist -4, M1 ag -2.8 | M1 ag confirm inactive | M4 ag counter inactive | M1 antag conf 475 | mGluR4 antag inactive
CN(C)c1ccc(CN2CC=C(c3ccc(F)cc3)CC2)cc1	M1 antagonist -5.7 | M1 antag conf 469 | mGluR4 antag inactive
CN(C)CC#CCC(O)(c1ccccc1)C1CCCC1 (stereo not given)	none (no result: Hsp90 block, BAP1 block, M1 antagonist, M1 ag, tolC growth inh)
CCc1nc2ccccc2c(=O)n1-c1cccc([N+](=O)[O-])c1	none (no result: Hsp90 block, M1 antagonist, M1 ag, tolC growth inh, Ecoli WT expand)
COc1cccc(CNC2CN3CCC2CC3)c1OC (stereo not given)	M1 antagonist -5.1 | M1 antag conf 392 | mGluR4 antag inactive
Cc1ccc2nc(N3CCC(C(=O)N4CCC5(CC4)OCCO5)CC3)sc2c1	M1 antagonist -1 | M1 antag conf 471 | mGluR4 antag inactive
CCN1CCN(Cc2cc(Br)cc(OC)c2O)CC1	M1 antagonist -1.9 | M1 antag conf 350 | mGluR4 antag inactive
CC(O)CNc1ccc([N+](=O)[O-])c2ncccc12 (stereo not given)	none (no result: Hsp90 block, M1 antagonist, M1 ag, tolC growth inh, Ecoli WT expand)
CCN(CC)CCCNC(=O)c1c(O)c2ccccc2n(Cc2ccccc2)c1=O	M1 antagonist -5.4 | M1 antag conf 393 | mGluR4 antag inactive
CCCCOCCCn1c(N)c(C(=O)OCCOC)c2nc3ccccc3nc21	M1 antagonist -4 (not shown: BAP1 block) | M1 antag conf 21 | mGluR4 antag inactive
CCN(CC)c1ccc(N=Cc2c(O)n(-c3ccccc3C)c(=O)[nH]c2=O)cc1	M1 ag 22 | M1 ag confirm inactive | M4 ag counter inactive
O=C(COc1ccc(Cl)cc1)NC1CN2CCC1CC2 (stereo not given)	M1 antagonist -16 | M1 antag conf 398 | mGluR4 antag inactive
O=C(COc1ccc(Cl)cc1)N1CCN(Cc2ccccc2)CC1	none (no result: M1 antagonist, M1 ag)
Cc1c(N=Cc2c(O)n(Cc3ccc(F)cc3)c(=O)[nH]c2=O)c(=O)n(-c2ccccc2)n1C	none (no result: Hsp90 block, BAP1 block, M1 antagonist, M1 ag, tolC growth inh)
Cc1ccc(C(c2nnnn2Cc2ccccc2)N2CC=C(c3ccc(F)cc3)CC2)cc1 (stereo not given)	none (no result: Hsp90 block, BAP1 block, M1 antagonist, M1 ag, tolC growth inh)
Cc1c(N=Cc2c(O)n(CCc3ccccc3)c(=O)[nH]c2=O)c(=O)n(-c2ccccc2)n1C	M1 antagonist -4.1 (not shown: BAP1 block) | M1 antag conf 243 | mGluR4 antag inactive
Cc1[nH]c2c(Cl)cccc2c1CCN	M1 antagonist -2.8 (no result: Ecoli WT expand) | M1 antag conf inactive | mGluR4 antag inactive
COc1ccc(C(C#N)C(C)=O)cc1OC (stereo not given)	none (no result: Hsp90 block, M1 antagonist, M1 ag, tolC growth inh, Ecoli WT expand)
CCCCc1nc2ccccc2c(=O)n1-c1ccc(C)cc1	none (no result: Hsp90 block, M1 antagonist, M1 ag, tolC growth inh, Ecoli WT expand)
O=C(c1cc2ccccc2oc1=O)N1CCC2(CC1)OCCO2	M1 antagonist -3.7 | M1 antag conf inactive | mGluR4 antag inactive
Cc1c(C(=O)N2CCC3(CC2)OCCO3)oc2ccccc12	M1 antagonist -2.3 | M1 antag conf inactive | mGluR4 antag inactive
CNc1ccc(C)cc1C(=O)c1ccc(Br)cc1	none (no result: Hsp90 block, M1 antagonist, M1 ag, tolC growth inh, Ecoli WT expand)
Cc1ccc(S(=O)(=O)NCC2CCC(C(=O)N3CCC4(CC3)OCCO4)CC2)cc1 (stereo not given)	none
OC(Cc1ccccc1)(c1ccccc1)C1CN2CCC1CC2 (stereo not given)	M1 antagonist -7.2 | M1 antag conf 55 | mGluR4 antag inactive
COc1cc(C2NCc3ccccc3-n3cccc32)ccc1O (stereo not given)	M1 antagonist -1.1 | M1 antag conf inactive | mGluR4 antag inactive
O=c1c2cc(Cl)ccc2nc(C[n+]2ccccc2)n1-c1ccc([N+](=O)[O-])cc1	none (no result: Hsp90 block, M1 antagonist, M1 ag, tolC growth inh, Ecoli WT expand)
COc1ccc(C2NCc3ccccc3-n3cccc32)cc1 (stereo not given)	none (no result: Hsp90 block, BAP1 block, M1 antagonist, M1 ag, tolC growth inh)
O=C(O)c1cc2ccccc2oc1=O	none
CN(C)CCc1nc2ccccc2c(=O)n1-c1ccccc1	M1 antagonist -6.2 | M1 antag conf inactive | mGluR4 antag inactive
CCC(=O)N1N=C2C3CCN(CC3)C2C1c1ccc([N+](=O)[O-])cc1 (stereo not given)	none (no result: Hsp90 block, M1 antagonist, M1 ag, tolC growth inh, Ecoli WT expand)
CCCCc1nc(N2CCNCC2)c(C#N)c2c1CSC(C)(C)C2	M1 antagonist -9.8 | M1 antag conf 61 | mGluR4 antag inactive
